Compounds with a hit are over-represented: about 2.5% of the library has one in this group of screens.
SENP6 inh: inhibitors of human SENP6 protease. Q9GZR1. Recombinant SENP6 catalytic domain, aminoluciferin luminescence. inhibition, % at 10 µM. 1.8% of 330,000 active;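 active means inhibition above about 50% at the single tested dose, limit read from the data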;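 further: plate controls were DMSO wells with enzyme for no effect and DMSO wells lacking enzyme for full effect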
Target sequence (Q9GZR1 628-1112 limits assumed): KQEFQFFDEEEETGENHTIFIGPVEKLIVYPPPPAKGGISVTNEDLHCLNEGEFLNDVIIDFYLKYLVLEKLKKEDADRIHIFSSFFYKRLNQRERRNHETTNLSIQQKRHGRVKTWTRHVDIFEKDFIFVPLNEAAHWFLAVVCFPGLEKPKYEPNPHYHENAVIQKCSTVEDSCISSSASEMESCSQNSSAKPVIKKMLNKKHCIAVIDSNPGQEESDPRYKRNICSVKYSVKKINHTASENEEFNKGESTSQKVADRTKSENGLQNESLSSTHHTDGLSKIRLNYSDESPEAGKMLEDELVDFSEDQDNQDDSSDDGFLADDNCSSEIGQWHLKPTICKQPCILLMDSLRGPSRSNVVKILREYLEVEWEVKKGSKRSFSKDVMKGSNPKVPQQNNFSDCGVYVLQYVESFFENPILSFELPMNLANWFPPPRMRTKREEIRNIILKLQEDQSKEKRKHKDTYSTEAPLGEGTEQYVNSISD
SENP8 block-1: blocks the human protease SENP8 | Q96LD8 | purified SENP8, Z-RLRGG-aminoluciferin cleavage, luminescence | inhibition, % at 10 µM | 1.2% of 330,000 active; in the data active means inhibition above about 50%
Target sequence (Q96LD8 whole entry, looked up): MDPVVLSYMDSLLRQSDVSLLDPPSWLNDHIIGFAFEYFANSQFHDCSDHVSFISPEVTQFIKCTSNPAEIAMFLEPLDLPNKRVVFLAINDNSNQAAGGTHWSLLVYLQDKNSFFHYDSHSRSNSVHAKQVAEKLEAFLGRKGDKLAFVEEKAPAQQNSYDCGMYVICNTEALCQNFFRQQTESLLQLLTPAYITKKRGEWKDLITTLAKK
SENP1 inh: SENP1 (human) catalytic domain inhibition | 0.21% of 360,000 active | recombinant SENP1 catalytic domain, CyPet-SUMO1-YPet FRET cleavage | inhibition, % at 10 µM | Q9P0U3;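 active means inhibition at least 30% at 10 µM, raw YFP signal under a set limit, fluorescence ratio 0.5 to 1.5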;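 further: 0% = enzyme with DMSO and 100% = no enzyme wells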
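Test system: recombinant human SENP1 catalytic domain, His6-tagged / Medium: pH 8 Tris buffer with EDTA, NaCl, BME, BSA, NP40, catalase / Also added: SUMO1 FRET substrate flanked by Cypet and Ypet, 25 nM / Times: 50 min reaction at room temperature / Signal: FRET, CFP and YFP emission / Control set: no-enzyme low control and enzyme-plus-DMSO high control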
SENP8 block-2: blocks human SENP8 cleavage of Nedd8 substrate; Q96LD8; recombinant SENP8, Nedd8 substrate fluorescence; inhibition, % at 20 µM; 0.64% of 360,000 active; AID 602440; in the data active means inhibition mostly above about 40%, no sharp cut-off; inactive means mostly below about 27%
SENP7 inh: inhibitors of human SENP7 protease; Q9BQF6; recombinant SENP7, Z-RLRGG-aminoluciferin luminescence, 40 min; inhibition, % at 5 µM; 1.5% of 330,000 active; AID 434973;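 active means inhibition above about 50% at the single test dose, limit read from the data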;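 further: plate controls were DMSO with enzyme for no effect and no enzyme buffer wells for full effect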
SENP1 inh conf: confirmation of human SENP1 SUMO protease inhibitors; shares compounds with SENP1 inh; recombinant SENP1, CyPet-SUMO1-YPet FRET cleavage; inhibition, % at 10 µM; 34% of 520 active; AID 651678; in the data active means inhibition mostly above about 35%, no sharp cut-off; inactive means mostly below about 32%;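 further: 0% = enzyme with DMSO and 100% = no enzyme control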
SENP1 kin conf: SENP1 (human) inhibition, kinetic confirmation. shares compounds with SENP1 inh. recombinant SENP1, CyPet-SUMO1-YPet FRET kinetic cleavage. inhibition, % at 10 µM. 26% of 520 active; in the data active means inhibition mostly above about 32%, no sharp cut-off; inactive means mostly below about 29%;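 further: 0% = DMSO with enzyme and 100% = no enzyme substrate only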
Numbers without * were called inactive; . = no result shown.

SMILES	SENP6 inh	SENP8 block-1	SENP1 inh	SENP8 block-2	SENP7 inh	SENP1 inh conf	SENP1 kin conf
COC(=O)CSc1nc2cc(OC)ccc2cc1C#N	23.9	21.1	37.4*	-46.0	4.4	16.4	3.0
COc1cc(NC2=Nc3cccc4cccc2c34)cc(OC)c1OC	-1.7	3.7	68.2*	16.6	-4.5	39.0*	21.8
Cc1ccc(NC(=O)CNC(=O)c2ccc3c(c2)OCO3)nc1	3.1	-0.7	1.5	3.6	9.8	.	.
Cc1nc2ccc(S(=O)(=O)N(C)CC(=O)NCc3ccc(N(C)C)cc3)cc2s1	7.0	2.8	56.5*	6.2	-3.7	14.8	14.5
CC1CCc2c(sc3ncnc(SCC(=O)N(C)C4CCS(=O)(=O)C4)c23)C1 (centres undefined)	15.6	5.7	31.9*	0.0	-3.4	0.8	19.4
CC(C)CC1NC(=O)N(CC(=O)Nc2cc(S(=O)(=O)N3CCOCC3)ccc2Cl)C1=O (centres undefined)	-1.9	13.0	-0.2	20.4	-3.4	.	.
O=C1C2C3C=CC(CC3)C2C(=O)N1/N=C/c1ccc(O)cc1 (centres undefined)	-21.7	-5.9	1.3	7.6	2.0	.	.
O=C(CCc1nnc(-c2ccccc2)o1)NCC1CCN(C2CCCC2)CC1	-11.1	-5.3	50.2*	9.4	-0.8	-3.6	3.4
CC(=O)Oc1ccc(N2C(=O)C3C(C2=O)C(C(=O)c2ccc(Cl)cc2)N2CCCC32)cc1 (centres undefined)	-12.8	3.5	60.6*	2.7	2.2	85.6*	44.9*
O=C1C=Cc2ccccc2/C1=C/c1[nH]c(=O)[nH]c1O	2.0	1.8	59.5*	-302.1	-2.1	103.8*	75.5*
CC(C(=O)c1ccc(Br)cc1)[n+]1cccc2ccccc21 (centres undefined)	-3.1	-6.6	51.9*	-43.3	-3.2	18.1	21.7
O=C(COC(=O)CNC(=O)c1ccc(Cl)c([N+](=O)[O-])c1)NCC1CCCO1 (centres undefined)	-8.2	2.2	0.9	10.5	1.6	.	.
CCSc1nnc(NC(=O)c2cccs2)s1	-1.6	-16.6	-1.1	-40.7	2.4	.	.
N#Cc1c(C(F)(F)F)cc(-c2ccc(Cl)c(Cl)c2)nc1SCCN1CCOCC1	-1.6	2.6	37.7*	-71.5	8.5	26.5	23.1
COc1cccc(/C=C2\SC(=S)N(CCCC(=O)N3CCCCC3CCO)C2=O)c1 (centres undefined)	16.2	2.7	2.0	11.7	-3.5	.	.
COc1cccc(C(=O)NCCCNC(=O)c2ccccn2)c1	8.7	1.6	-0.1	4.5	-2.0	.	.
CC(C)(O)C#Cc1ccc(CN2CCN(C3CCCC3)C(CCO)C2)cc1 (centres undefined)	-7.9	-2.8	-0.4	15.1	5.8	.	.
COc1ccc(O)c(/C=N/n2c(-c3ccco3)csc2=Nc2cccnc2)c1	11.8	-8.8	41.7*	-41.9	-3.4	29.1*	18.6
Cc1ccnc(NC(=O)CCC(=O)c2cc(C)sc2C)c1	-6.8	-4.2	38.2*	4.7	-11.0	15.2	12.8
O=C1Nc2ccccc2Oc2cc([N+](=O)[O-])cc(Oc3ccccc3)c21	6.3	2.3	59.0*	21.4	7.3	15.6	8.2
Cc1ccc(-c2ccccc2C2=CC(=O)CC(C)(C)C2=O)cc1	.	.	2.5	17.8	.	.	.
C(=Nc1ccccc1)c1ccc[nH]1	.	.	-4.7	19.8	.	.	.
Cc1cccc(-c2c3c(=O)n(C)c(=O)n(C)c3c3cccnn23)c1	19.3	4.9	61.8*	15.2	-0.8	30.3*	28.3
O=C(c1ccc(CS(=O)c2cccc(Cl)c2)o1)N1CCN(c2ccccn2)CC1 (centres undefined)	2.4	0.8	1.5	0.7	0.8	.	.
Cc1ccccc1CN1C[C@@H]2C[C@@H](c3cnc(N4CCOCC4)s3)N3CCC[C@@]23C1=O	-7.8	-10.4	4.1	8.6	-8.5	.	.
SMILES	SENP6 inh	SENP8 block-1	SENP1 inh	SENP8 block-2	SENP7 inh	SENP1 inh conf	SENP1 kin conf
CC(=O)c1cccc(NC(=O)C(C)N2CCc3ccccc3C2)c1 (centres undefined)	-29.4	-11.6	-1.7	17.1	-3.9	.	.
COc1ccc(-c2nc3ncccn3c2Nc2ccc3c(c2)OCCO3)cc1	-13.8	-2.4	32.2*	-2.4	3.0	-10.7	6.8
CCOc1cc(C(=S)N2CCOCC2)ccc1OS(=O)(=O)c1ccc(C)cc1	-4.6	-4.9	-0.1	17.8	4.1	.	.
Cc1csc(N2C(=O)C3C4CCC(O4)C3C2=O)n1 (centres undefined)	.	.	1.1	6.6	.	.	.
Cc1cccc(S(=O)(=O)Nc2nc3ccccc3nc2OC(C)C)c1	-8.8	0.9	1.1	-62.8	-6.2	.	.
O=C(CN1CCN(CN2C(=O)NC3(CCCCCC3)C2=O)CC1)Nc1ccc(F)cc1	-27.2	-6.8	2.2	7.2	-10.5	.	.
Cc1cc(C)c(C(=O)Nc2ccc3c(c2)OCCO3)c(C)c1	.	.	-1.8	23.2	.	.	.
CN(C)C(=O)CSc1ccc(S(=O)(=O)N2CCCC2)cn1	4.7	21.2	39.2*	12.2	2.0	43.9*	42.2*
CCOc1ccc2nc(C(C)O)[nH]c2c1 (centres undefined)	-1.6	-1.8	1.4	-4.8	2.6	.	.
Cc1ccc2n(n1)c(=O)c(Cc1ccccc1)c([O-])[n+]2-c1ccccc1	0.7	0.2	34.9*	-3.8	8.3	53.1*	34.8*
Cc1cc(C(=O)Nc2nc3ccc(Cl)cc3s2)nn1C	-7.1	-3.5	-0.5	-8.1	48.0	.	.
COc1cc(/C=C2\SC(=S)N(N3CCOCC3)C2=O)ccc1O	-6.8	3.0	52.7*	31.4	2.8	15.2	11.2
Cc1cccc(C)c1-n1nnnc1-c1nc2cc3ccccc3cc2[nH]c1=O	.	.	62.5*	20.6	.	61.6*	44.6*
Cc1c(C#N)c(O)[nH]c(=O)c1N=Nc1ccc(Br)cc1C(=O)O	.	.	38.5*	45.5*	.	57.3*	33.9*
O=C(NCCCN1CCCC1=O)C1CCN(S(=O)(=O)c2c(Cl)cccc2Cl)CC1	-8.5	4.2	0.8	13.9	-1.4	.	.
COc1ccc(CNC(=O)COC(=O)c2ccc3ccccc3n2)cc1	4.2	-6.7	37.6*	3.0	9.9	26.1	23.1
CC(C)(C)OC(=O)N[C@H](C(=O)OC(C)(C)C)c1ccc2ccccc2c1	-1.9	-8.2	4.0	8.3	-0.6	.	.
CC(C)CCN(C(=O)C1=COCCO1)c1c(N)n(Cc2ccccc2)c(=O)[nH]c1=O	-3.3	-8.1	33.7*	-18.8	-3.1	9.3	6.0
Nc1ccc2c(c1)-c1ccc(F)cc1C2=O	.	.	82.1*	21.8	.	49.3*	27.5
COc1cc(/C=C/c2onc(C)c2[N+](=O)[O-])cc(OC)c1OC	-0.1	1.8	48.6*	11.9	1.7	9.3	10.1
C/C(=N\NC(=O)c1ccccc1F)c1ccc2c(c1)Nc1ccccc1S2	-9.1	-9.8	35.1*	25.7	1.1	59.8*	39.3*
COC(=O)Nc1sc2c(c1C(N)=O)CCC(C)C2 (centres undefined)	5.0	-6.7	41.2*	17.4	-1.9	-8.3	2.4
Cc1sc(-c2ccccn2)nc1OC(=O)c1ccc(F)cc1F	.	.	51.5*	-32.4	.	49.9*	69.1*
COc1ccc(S(=O)(=O)NCC2CC3C=CC2C3)cc1OC (centres undefined)	-10.4	-9.4	3.9	3.9	15.3	.	.
